# Kir21 inh: inhibitors of mouse Kir2.1 inward-rectifier potassium channel. B-score at 10 µM. hit rate 0.85% among 310,000. P35561. HEK293-Kir2.1, FluxOR thallium flux fluorescence; stronger effect = lower value;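 active = fluorescence ratio B-score at or below minus 3 SD of library scores, with starting-brightness B-score within 2 SD, cut at about -4.2 in these data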;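 also: channel flux triggered by added potassium and thallium sulfate stimulus; B-score of peak minus minimum fluorescence over baseline after thallium stimulus; more negative B-score means stronger Kir2.1 block with less thallium influx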
# KCNQ1 act: human KCNQ1 channel potentiation or activation; B-score at 10 µM; hit rate 0.35% among 310,000; AID 2648; CHO-K1 KCNQ1, thallium flux FluxOR fluorescence; stronger effect = higher value; P51787;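 active = fluorescence ratio B-score, a plate-corrected score, at least three library SD, with initial intensity B-score within 5 SD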
#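 Medium – assay buffer, equal DMSO in all wells · Material – CHO-K1 cell line with stable KCNQ1 potassium channel expression · Signal – kinetic FluxOR thallium fluorescence, 10-s 1-Hz baseline, 110-s post-stimulus read · Compound – single concentration per compound, DMSO matched to controls · Schedule – 37 °C overnight plating, 90-min dark dye load, 20-min compound pretreatment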
# KCNK3 inh: human KCNK3 channel inhibition, primary screen | CHO-KCNK3 thallium flux, FluxOR fluorescence; stronger effect = lower value | O14649 | B-score at 10 µM | hit rate 0.84% among 340,000;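 active = B-score under library mean minus 4 SD, starting fluorescence ratio at most library mean plus 5 SD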;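 also: more negative B-score means stronger inhibition of thallium flux through KCNK3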
# KCNK9 inh: blocks the human KCNK9 two-pore domain potassium channel. AID 488922. Q9NPC2. hit rate 1.2% among 310,000. HEK293 KCNK9, FluxOR thallium flux fluorescence; stronger effect = lower value. B-score at 10 µM;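 active = ratio B-score over 3 SD below the library mean, with starting fluorescence within 5 SD of its mean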;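 also: negative B-score means less thallium flux so channel inhibition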
# Target sequence (Q9NPC2 whole entry, looked up, the tested form may be a part): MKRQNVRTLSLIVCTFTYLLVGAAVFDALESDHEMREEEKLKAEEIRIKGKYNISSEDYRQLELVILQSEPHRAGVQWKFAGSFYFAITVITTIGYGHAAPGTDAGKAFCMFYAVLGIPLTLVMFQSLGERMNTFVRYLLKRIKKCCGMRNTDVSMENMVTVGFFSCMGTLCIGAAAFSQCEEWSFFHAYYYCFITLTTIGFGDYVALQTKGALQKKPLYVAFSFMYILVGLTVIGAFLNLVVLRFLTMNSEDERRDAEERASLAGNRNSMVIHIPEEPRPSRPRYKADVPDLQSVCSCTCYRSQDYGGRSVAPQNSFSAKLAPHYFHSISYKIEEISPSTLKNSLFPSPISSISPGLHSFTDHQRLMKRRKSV
# hERG rescue: shields human hERG channel from block by proarrhythmic agents | Q12809 | CHO-hERG, FluxOR thallium flux, dofetilide IC70 present | activation (rescue from dofetilide block), less the hit threshold, % at 10 µM | hit rate 0.51% among 310,000 | AID 1511;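 active = activation above the mean of controls blocked by dofetilide plus 5 SD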;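 also: thallium influx through hERG after potassium depolarization seen as dye fluorescence rise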
# KCNQ1 inh: inhibitors of human KCNQ1 potassium channel. P51787. CHO-K1 KCNQ1, FluxOR thallium flux fluorescence; stronger effect = higher value. B-score at 10 µM. hit rate 1.3% among 310,000. AID 2642;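 active = compounds whose thallium flux B-score, printed positive for inhibition, exceeds three library SD while starting fluorescence stays within three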;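 also: channel opened by potassium depolarization with thallium stimulus after 20 min compound exposure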
# Active calls of the source: *; i = inactive; · = not tested or not shown. An excerpt weighted towards active compounds, which were near 3.7% of everything screened.
SMILES,Kir21 inh,KCNQ1 act,KCNK3 inh,KCNK9 inh,hERG rescue,KCNQ1 inh
N=c1oc2cc(O)ccc2cc1C(=O)Nc1ccc(Cl)cc1,0.35,i,i,i,-7,6*
CCC(C)Sc1ccc(-c2nc3ccccn3c2NCc2ccccc2)cc1OC (stereo not drawn),·,·,i,·,·,·
CCN1CC=C2C(C1)C(c1ccc(Cl)s1)C(C#N)=C(N)C2(C#N)C#N (stereo not drawn),-9.8,i,i,i,-20,11*
CSc1ccccc1C(=O)N1CCN(S(=O)(=O)c2sc(C(=O)O)c(C)c2C(=O)O)CC1,·,·,i,·,·,·
Cc1ccc(C2=NOC(c3nnc(-c4ccccc4)o3)C2)cc1 (stereo not drawn),-0.04,8*,i,i,-1,i
COc1ccc(C2c3ccsc3CCN2C(C)=O)cc1 (stereo not drawn),-0.89,i,i,i,-13,i
COc1ccc(C(c2nnnn2C2CCCCC2)N2CCN(c3ccc(OC)cc3)CC2)cc1 (stereo not drawn),-2.5,i,i,i,-7,i
CCCc1cc(-c2[nH]ncc2-c2ccc3c(c2)OCCCO3)c(O)cc1O,-0.48,i,i,i,-28,6*
Cc1cc(NC(=O)COC(=O)C2CC(=O)N(c3ccccc3)C2)no1 (stereo not drawn),-0.39,i,i,i,-6,i
NC(N)=N/N=C/c1ccc(Cl)c(Cl)c1,-5*,i,i,i,-4,i
CC(C)n1c(SCc2ccccc2F)nc2c1c(=O)n(C)c(=O)n2C,-4.6*,i,i,i,-15,i
O=C(NNS(=O)(=O)c1ccc([N+](=O)[O-])cc1)c1ccc2ccccc2c1O,3.6,i,i,i,-26,7*
Cc1cc(C2=CC(C)(c3cc(C)oc3C)Nc3nc(C(F)(F)F)nn32)c(C)o1 (stereo not drawn),-1.7,i,·,i,-11,i
O=C(Nc1ccon1)c1ccc(S(=O)(=O)N2CCOCC2)cc1,-0.7,i,i,i,-7,i
N=c1ncn(Cc2ccccc2)c2nc(SCCOc3ccccc3)[nH]c12,-1.6,9*,i,i,-5,i
Cc1ccc2nc(C)c3c(c2c1)N(c1ccc(F)cc1)CC3,-5.3*,i,i,i,-14,i
CCCCC(CC)CNS(=O)(=O)c1ccc2c(c1)CCN2C(=O)CCC(=O)O (stereo not drawn),-8*,i,i,i,-12,i
CC(=O)Nc1ccc(OCCOc2ccc([N+](=O)[O-])cc2)cc1,-0.41,i,i,i,-4,i
CCOC(=O)N1CCN(c2nc(N(c3ccccc3)c3ccccc3)nc(-n3ccnc3)n2)CC1,-0.67,i,·,i,-13,8*
COc1cc(C2C(C#N)=C(N)Oc3c2c(-c2ccccc2)nn3-c2ccccc2)cc(OC)c1OC (stereo not drawn),0,i,i,i,-5,i
CC(C)(CN1CCN(Cc2ccccc2)CC1)NS(=O)(=O)c1ccccc1,-2,i,i,i,-9,i
COc1ccc2nc(N=Nc3c(O)ccc4ccccc34)sc2c1,0.42,15*,·,i,17*,i
Cc1nc(C(F)(F)F)ccc1C(=O)Nc1ccccc1N1CCOCC1,-1.1,i,i,i,-9,i
Cc1ccc(C(=O)NC(=S)NCc2ccccc2)cc1Br,1.3,i,i,i,-6,i
COc1ccccc1OCC(=O)/C=C1/N(C)c2ccccc2C1(C)C,-2,i,i,i,-23,i
SMILES,Kir21 inh,KCNQ1 act,KCNK3 inh,KCNK9 inh,hERG rescue,KCNQ1 inh
CC1CCN(c2ccccc2NC(=S)NC(=O)c2cccs2)CC1,-0.02,14*,i,i,-2,i
COCCN(CCOC)c1nc(S(=O)(=O)c2ccc(C)cc2)c(Cl)s1,-1.2,i,i,-7.8*,-5,i
Clc1ccc(OCCn2ccnc2)c2ccccc12,-4,i,i,i,-19,6*
COc1ccccc1NC(=O)CSCC(=O)N1c2ccccc2CCc2ccccc21,-0.69,i,i,-7.1*,-10,i
CNC(=O)c1[nH]cnc1C(=O)Nc1cccc(OC)c1,-4.5*,i,i,i,-12,i
Cc1ccc(NS(=O)(=O)c2cc(Br)cnc2N)c(Cl)c1,-2.1,i,i,i,-4,i
CCCCOC(=O)N1CCOCCOCCOCC1,-4.7*,i,i,i,-12,i
COc1ccc(C2CC3(CC(C)(C)NC(SC)=N3)Oc3cc(O)cc(C)c32)cc1 (stereo not drawn),-5.3*,i,i,i,-12,i
Cc1ccccc1S(=O)(=O)Nc1nc2ccccc2nc1Cl,-1.1,i,i,i,-6,i
Cc1cc(C)n(-c2nc3ccccc3n3cnnc23)n1,0,i,i,i,0,i
CCCc1cc(C(=O)N2CCCC(Nc3ccc(C)c(C)c3)C2)n(C)n1 (stereo not drawn),0.03,i,i,i,-8,i
COc1ccc(NC(=O)COC(=O)CN2C(=O)c3ccccc3C2=O)cc1,·,·,i,·,·,·
O=C(O)CCCCCNC(=O)c1ccccc1Br,1.2,i,i,i,5.4*,i
COc1ccc(S(=O)(=O)Nc2c(C)nc3nc[nH]n3c2=O)cc1,2.4,i,i,i,-3,i
Cc1ccc(-c2nc(CN3CCN(C(=O)C4CCCO4)CC3)cs2)cc1 (stereo not drawn),2.2,i,i,i,-8,i
COc1ccc(N2C3=C(CC4=C2CC(C)(C)CC4=O)C(=O)CC(C)(C)C3)cc1,-5.1*,i,i,i,-14,i
COc1ccc(S(=O)(=O)N2CCN(Cc3ccc4c(c3)OCO4)CC2)cc1,0.12,i,i,i,-6,i
COc1ccc2cc(CN(CC3COCCO3)S(=O)(=O)c3ccc(Cl)cc3)c(=O)[nH]c2c1 (stereo not drawn),-0.95,i,i,i,-4,i
Cc1nn(Cc2ccccc2)c(C)c1NC(=O)CSc1nc2c(c(C(F)(F)F)n1)CCc1ccccc1-2,-0.23,i,i,i,-3,i
CC(=O)Nc1nc2n(n1)C(c1ccccc1)C=C(c1ccccc1)N2 (stereo not drawn),-0.16,i,i,i,-1,i
CC(=O)N1CCN(c2ccccc2NC(=O)COc2cc(C)ccc2C(C)C)CC1,-3.2,i,i,i,-24,6*
COc1ccccc1CC(=O)NNC(=O)c1ccco1,0.36,i,i,i,-4,i
COC(=O)C(NC(=O)CNS(=O)(=O)c1ccc(Br)cc1)c1ccccc1 (stereo not drawn),0.74,i,i,i,-2,i

# Screens from PubChem BioAssay.
